Experimental data gathered from unrelated publications.
Lines come from different studies, so protocols differ.
SIGMAR1: Sigma non-opioid intracellular receptor 1 (SIGMAR1, Homo sapiens, UniProt Q99720)
PFF0160c E182D: Dihydroorotate dehydrogenase (quinone), mitochondrial (PFF0160c, Plasmodium falciparum, UniProt Q08210, E182D)
Oprm1: Mu-type opioid receptor (Oprm1, Mus musculus, UniProt P42866)
Nectin-4: Nectin-4 (Homo sapiens, UniProt Q96NY8)

SMILES	target	assay	endpoint	result
Cc1cccc(CN2CCN(C(c3ccccc3)c3ccc(Cl)cc3)CC2)c1 (stereo not shown)	SIGMAR1	ligand displacement, radioligand	Ki	1250 nM
CCn1cc(C(=O)NC2CCNCC2)n(Cc2ccccc2)c1=O	PFF0160c E182D	enzyme activity, inhibitor, absorbance	IC50	8940 nM
O=C(N[C@@H]1C=C[C@@]2(O)[C@H]3Cc4ccc(O)c5c4[C@@]2(CCN3CC2CC2)[C@H]1O5)c1n[nH]c2ccccc12	Oprm1	ligand displacement, radioligand	Ki	0.32 nM
CCCC[C@@H]1NC(=O)[C@H](Cc2ccc(O)cc2)NC(=O)[C@@H]2CCCN2C(=O)[C@H](CC(=O)O)NC(=O)[C@H](C)NC(=O)[C@H](Cc2ccccc2)NC(=O)[C@@H]2CSCCC(=O)N3CN(CN(C3)C(=O)CCSC[C@@H](C(=O)N[C@@H](C)C(N)=O)NC1=O)C(=O)CCSC[C@H](NC(C)=O)C(=O)N[C@@H](CC(C)(C)C)C(=O)N1CCC[C@H]1C(=O)N[C@@H](CCC(=O)O)C(=O)N[C@H](CCCCNC(=O)CCc1cn(CCOCCOCCOCCOCCOCCC(=O)N[C@H]3CSCCC(=O)N4CN5CN(C4)C(=O)CCSC[C@H](NC(=O)CNC(=O)[C@H](Cc4ccccc4)NC(=O)[C@@H]4CCCN4C3=O)C(=O)N[C@@H](CCSC)C(=O)N[C@@H](CCCCNC(=N)N)C(=O)N[C@@H](CC(=O)O)C(=O)N[C@@H](Cc3c[nH]c4ccccc34)C(=O)N[C@@H](CO)C(=O)N[C@@H]([C@@H](C)O)C(=O)N3CCC[C@H]3C(=O)N3C[C@H](O)C[C@H]3C(=O)N[C@@H](Cc3c[nH]c4ccccc34)C(=O)N[C@H](C(N)=O)CSCCC5=O)nn1)C(=O)N1CCC[C@H]1C(=O)N[C@@H](Cc1ccc(O)cc1)C(=O)N2	Nectin-4	binding, SPR	Kd	14 nM
CC(=O)Nc1sc(C)c(C)c1CN1CCc2ccccc2C1	PFF0160c E182D	enzyme activity, inhibitor, absorbance	IC50	1940 nM
FC(F)(F)c1ccc2c(c1)N(CCCN1CCN(CCCl)CC1)c1ccccc1S2	SIGMAR1	ligand displacement, radioligand	Ki	580 nM
CCCC[C@@H]1NC(=O)[C@H](Cc2ccc(O)cc2)NC(=O)[C@@H]2CCCN2C(=O)[C@H](CC(=O)O)NC(=O)[C@H](C)NC(=O)[C@H](Cc2ccccc2)NC(=O)[C@@H]2CSCCC(=O)N3CN(CN(C3)C(=O)CCSC[C@@H](C(=O)N[C@@H](C)C(N)=O)NC1=O)C(=O)CCSC[C@H](NC(C)=O)C(=O)N[C@@H](CC(C)(C)C)C(=O)N1CCC[C@H]1C(=O)N[C@@H](CCC(=O)O)C(=O)N[C@H](CCCCNC(=O)CCc1cn(CCOCCOCCOCCOCCOCCC(=O)NCCCC[C@H]3NC(=O)[C@H](Cc4cccc5ccccc45)NC(=O)[C@@H]4CCCN4C(=O)[C@@H](NC(C)=O)CSCCC(=O)N4CN5CN(C4)C(=O)CCSC[C@H](NC3=O)C(=O)N[C@@H](CCSC)C(=O)N[C@@H](CCCCNC(=N)N)C(=O)N[C@@H](CC(=O)O)C(=O)N[C@@H](Cc3c[nH]c4ccccc34)C(=O)N[C@@H](CO)C(=O)N[C@@H]([C@@H](C)O)C(=O)N3CCC[C@H]3C(=O)N3C[C@H](O)C[C@H]3C(=O)N[C@@H](Cc3c[nH]c4ccccc34)C(=O)N[C@H](C(N)=O)CSCCC5=O)nn1)C(=O)N1CCC[C@H]1C(=O)N[C@@H](Cc1ccc(O)cc1)C(=O)N2	Nectin-4	binding, SPR	Kd	1.3 nM
CCC(c1ccccc1)c1nn2c(-c3cccs3)nnc2s1 (stereo not shown)	Dihydroorotate dehydrogenase (quinone), mitochondrial (PFF0160c, Plasmodium falciparum, UniProt Q08210)	enzyme activity, inhibitor, absorbance	IC50	158 nM
CCCC[C@@H]1NC(=O)[C@H](Cc2ccc(O)cc2)NC(=O)[C@@H]2CCCN2C(=O)[C@H](CC(=O)O)NC(=O)[C@H](C)NC(=O)[C@H](Cc2ccccc2)NC(=O)[C@@H]2CSCCC(=O)N3CN(CN(C3)C(=O)CCSC[C@H](NC(C)=O)C(=O)N[C@@H](CC(C)(C)C)C(=O)N3CCC[C@H]3C(=O)N[C@@H](CCC(=O)O)C(=O)N[C@H](CCCCNC(=O)CCc3cn(CCOCCOCCOCCN(CCOCCOCCOCCC(=O)N[C@H]4CSCCC(=O)N5CN6CN(C5)C(=O)CCSC[C@H](NC(=O)[C@@H](CC(=O)O)NC(=O)[C@H](Cc5cccc7ccccc57)NC(=O)[C@@H]5CCCN5C4=O)C(=O)N[C@@H](CCSC)C(=O)N[C@@H](CCCCNC(=N)N)C(=O)N[C@@H](CC(=O)O)C(=O)N[C@@H](Cc4c[nH]c5ccccc45)C(=O)N[C@@H](CO)C(=O)N[C@@H]([C@@H](C)O)C(=O)N4CCC[C@H]4C(=O)N4C[C@H](O)C[C@H]4C(=O)N[C@@H](Cc4c[nH]c5ccccc45)C(=O)N[C@H](C(N)=O)CSCCC6=O)CCOCCOCCOCCn4cc(CCC(=O)NCCCC[C@H]5NC(=O)[C@H](CCC(=O)O)NC(=O)[C@@H]6CCCN6C(=O)[C@H](CC(C)(C)C)NC(=O)[C@@H](NC(C)=O)CSCCC(=O)N6CN7CN(C6)C(=O)CCSC[C@H](NC(=O)[C@H](Cc6ccc(O)cc6)NC(=O)[C@@H]6CCCN6C5=O)C(=O)N[C@@H](Cc5ccccc5)C(=O)N[C@@H](C)C(=O)N[C@@H](CC(=O)O)C(=O)N5CCC[C@H]5C(=O)N[C@@H](Cc5ccc(O)cc5)C(=O)N[C@@H](CCCC)C(=O)NCCSCCC7=O)nn4)nn3)C(=O)N3CCC[C@H]3C(=O)N[C@@H](Cc3ccc(O)cc3)C(=O)N2)C(=O)CCSCCNC1=O	Nectin-4	binding, SPR	Kd	2.8 nM
O=C(N[C@@H]1C=C[C@@]2(O)[C@H]3Cc4ccc(O)c5c4[C@@]2(CCN3CC2CC2)[C@H]1O5)c1c[nH]c2ccncc12	Oprm1	ligand displacement, radioligand	Ki	0.94 nM
Cc1nccn1CC1CCc2c(c3ccccc3n2C)C1=O (stereo not shown)	SIGMAR1	ligand displacement, radioligand	Ki	6510 nM
Cc1cc(F)ccc1NS(=O)(=O)c1ccc(-c2ccoc2)s1	PFF0160c E182D	enzyme activity, inhibitor, absorbance	IC50	> 10000 nM
CCCC[C@@H]1NC(=O)[C@H](Cc2ccc(O)cc2)NC(=O)[C@@H]2CCCN2C(=O)[C@H](CC(=O)O)NC(=O)[C@H](C)NC(=O)[C@H](Cc2ccccc2)NC(=O)[C@@H]2CSCCC(=O)N3CN(CN(C3)C(=O)CCSC[C@H](NC(C)=O)C(=O)N[C@@H](CC(C)(C)C)C(=O)N[C@@H](CCC(=O)O)C(=O)N[C@@H](CCC(=O)O)C(=O)N[C@H](CCCCNC(=O)CCc3cn(CCOCCOCCOCCOCCOCCC(=O)N[C@H]4CSCCC(=O)N5CN6CN(C5)C(=O)CCSC[C@H](NC(=O)[C@@H](CC(=O)O)NC(=O)[C@H](Cc5cccc7ccccc57)NC(=O)[C@@H]5CCCN5C4=O)C(=O)N[C@@H](CCSC)C(=O)N[C@@H](CCCCNC(=N)N)C(=O)N[C@@H](CC(=O)O)C(=O)N[C@@H](Cc4c[nH]c5ccccc45)C(=O)N[C@@H](CO)C(=O)N[C@@H]([C@@H](C)O)C(=O)N4CCC[C@H]4C(=O)N4C[C@H](O)C[C@H]4C(=O)N[C@@H](Cc4c[nH]c5ccccc45)C(=O)N[C@H](C(N)=O)CSCCC6=O)nn3)C(=O)N3CCC[C@H]3C(=O)N[C@@H](Cc3ccc(O)cc3)C(=O)N2)C(=O)CCSC[C@@H](C(N)=O)NC1=O	Nectin-4	binding, SPR	Kd	1.7 nM
